KCNQ1 inh = blocks the human KCNQ1 potassium channel; CHO-K1 KCNQ1, FluxOR thallium flux fluorescence; active compounds read high; P51787; AID 2642; 310,000 compounds, 1.3% hits; B-score at 10 µM;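 active = compounds whose thallium flux B-score, printed positive for inhibition, exceeds three library SD while starting fluorescence stays within three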;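 also: channel opened by potassium depolarization with thallium stimulus after 20 min compound exposure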
hERG protect = hERG (human) protection from proarrhythmic block. Q12809. CHO-hERG, FluxOR thallium flux, dofetilide IC70 present. activation (rescue from dofetilide block), less the hit threshold, % at 10 µM. 310,000 compounds, 0.51% hits. AID 1511;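 active = activation above the mean of controls blocked by dofetilide plus 5 SD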;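 also: thallium influx through hERG after potassium depolarization seen as dye fluorescence rise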
KCNQ1 act = human KCNQ1 channel potentiation or activation. P51787. 310,000 compounds, 0.35% hits. B-score at 10 µM. CHO-K1 KCNQ1, thallium flux FluxOR fluorescence; active compounds read high. AID 2648;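 active = fluorescence ratio B-score, a plate-corrected score, at least three library SD, with initial intensity B-score within 5 SD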
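Doses: Single concentration per compound, DMSO matched to controls | Test system: KCNQ1-transfected CHO-K1 cells | Timing: 90 min dye loading and 20 min compound exposure, both at room temperature | Measured by: Kinetic FluxOR thallium fluorescence, 10-s 1-Hz baseline, 110-s post-stimulus read | Medium: Assay buffer with matched DMSO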
KCNK9 block = human KCNK9 channel inhibition | Q9NPC2 | HEK293 KCNK9, FluxOR thallium flux fluorescence; active compounds read low | B-score at 10 µM | 310,000 compounds, 1.2% hits | AID 488922;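 active = ratio B-score over 3 SD below the library mean, with starting fluorescence within 5 SD of its mean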;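 also: negative B-score means less thallium flux so channel inhibition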
Target sequence (Q9NPC2 whole entry, looked up): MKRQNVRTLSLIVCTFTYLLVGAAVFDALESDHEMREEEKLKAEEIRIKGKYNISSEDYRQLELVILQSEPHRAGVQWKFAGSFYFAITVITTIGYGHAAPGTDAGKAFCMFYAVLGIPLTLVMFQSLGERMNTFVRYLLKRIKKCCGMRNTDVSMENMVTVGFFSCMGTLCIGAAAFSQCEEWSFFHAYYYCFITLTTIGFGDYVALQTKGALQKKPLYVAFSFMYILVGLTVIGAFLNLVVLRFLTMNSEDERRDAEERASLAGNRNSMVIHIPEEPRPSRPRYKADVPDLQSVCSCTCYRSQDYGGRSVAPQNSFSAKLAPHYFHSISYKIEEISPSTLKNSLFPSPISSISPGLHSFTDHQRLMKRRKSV
KCNK3 block = human KCNK3 channel inhibition, primary screen. O14649. 340,000 compounds, 0.84% hits. CHO-KCNK3 thallium flux, FluxOR fluorescence; active compounds read low. AID 602410. B-score at 10 µM;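 active = B-score under library mean minus 4 SD, starting fluorescence ratio at most library mean plus 5 SD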;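 also: more negative B-score means stronger inhibition of thallium flux through KCNK3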
Target sequence (O14649 whole entry, looked up): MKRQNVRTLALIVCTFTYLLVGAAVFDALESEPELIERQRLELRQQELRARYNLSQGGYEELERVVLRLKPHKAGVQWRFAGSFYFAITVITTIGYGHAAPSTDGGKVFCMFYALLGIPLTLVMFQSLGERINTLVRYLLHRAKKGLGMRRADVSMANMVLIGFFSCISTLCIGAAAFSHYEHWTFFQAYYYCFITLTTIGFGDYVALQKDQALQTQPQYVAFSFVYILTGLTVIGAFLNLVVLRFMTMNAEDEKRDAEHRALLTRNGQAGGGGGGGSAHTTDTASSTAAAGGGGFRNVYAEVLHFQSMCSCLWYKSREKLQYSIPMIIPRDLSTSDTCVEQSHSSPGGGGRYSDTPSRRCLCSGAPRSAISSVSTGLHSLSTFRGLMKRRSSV
KCC2 mod = modulates chloride dependent transport by human KCC2. B-score of Tl+ flux slope (higher = more flux/activation; lower = inhibition) at 10 µM. AID 1456. 190,000 compounds, 2.2% hits. KCC2 cells, thallium flux FluoZin-2 fluorescence;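 active = thallium flux slope and its plate-corrected score both differing from the plate sample mean at a set confidence after two filtering rounds, in either direction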;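 also: slope of fluorescence scaled to starting intensity during 10 to 20 s after thallium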
Of the large screens only hits and unclear results are named; the others gave an inactive call. The list is not random: actives were taken first. Their share in the collection is about 4.1%.

COc1ccccc1NC(=S)NCCSc1ccc(Cl)cc1	none
Cc1cc(NCCNC2=CC(=O)CCC2)nc2ccccc12	none
CN1C(=O)CSc2ccc(NC(=O)Nc3ccccn3)cc21	none
COC(=O)c1ccccc1NC(=O)CN1CCN(c2ccccn2)CC1	none
COC(c1ccccc1)c1nnc(CCC(=O)N(C)C(C2CC2)C2CC2)o1 (centres undefined)	none
Cc1nc(-c2cccc(NC(=O)c3ccc(Br)o3)c2)cs1	none (no result: KCC2 mod)
NC(=O)CC(NC(=O)c1ccccc1)c1ccc(N2CCC(Cc3ccccc3)CC2)c([N+](=O)[O-])c1 (centres undefined)	KCNK9 block -6.8 (no result: KCC2 mod)
COc1cc(OC)cc(C(=O)NC(=S)N(Cc2ccccc2)C(C)C)c1	hERG protect 17, KCNQ1 act 27 (no result: KCC2 mod)
O=C(Cn1c(=O)sc2ccccc21)N1CCOCC1	none (no result: KCC2 mod)
COC(=O)c1ccc(NC(=O)Nc2ccc(F)c(Cl)c2)cc1	KCNQ1 inh 6
CCn1ncc(Cl)c1C(=O)NC(=S)Nc1ccccc1Br	hERG protect 34.6, KCNQ1 act 26 (no result: KCC2 mod)
CC1(C)CC(N2CCN(CCO)CC2)=CC(=S)N1	KCNQ1 act 10
Cc1ccc(C)c2c1[nH]c1ccc([N+](=O)[O-])cc12	KCNQ1 inh 8
Cc1nc(C)c(C(=O)N2CCCC(C(=O)c3ccc4ccccc4c3)C2)s1 (centres undefined)	none (no result: KCC2 mod)
Cc1ccc(C(C)C)c(OCC(=O)OCc2c(C)noc2C)c1	KCNK9 block -7.4
CC(NC(=S)NCCc1ccccc1)C(c1cccs1)N1CCN(Cc2ccccc2)CC1 (centres undefined)	KCNQ1 inh 6
CCOC(=O)N1CCN(C(=O)c2cn(CC)c3ccc(S(=O)(=O)N4CCOCC4)cc3c2=O)CC1	none (no result: KCC2 mod)
Cc1nc2ccc(S(=O)(=O)Nc3cc(-c4nc5cccnc5s4)ccc3C)cc2s1	none
CCCn1c(Nc2nc3ccccc3n2C)nc2ccccc21	none
O=C(NC(=S)Nc1cccnc1)c1cccc(Br)c1	none (no result: KCC2 mod)
CC(=O)NCCc1nc2cc(NC(=O)c3cccc([N+](=O)[O-])c3)ccc2n1C	none (no result: KCC2 mod)
CCN1CCN(CCNC(=O)c2ccc(CS(=O)c3ccc(Br)cc3)o2)CC1 (centres undefined)	none (no result: KCC2 mod)
Cc1ccc(C)c(-n2c(-c3ccc(Br)cc3)csc2=NC(=O)c2ccccc2F)c1	KCNK9 block -7.7
O=C(CSc1nnc(-c2ccco2)o1)Nc1ccccc1Cl	none (no result: KCC2 mod)
CCOC(=O)Cc1csc(NC(=S)NC(=O)c2ccccc2Br)n1	hERG protect 15, KCNQ1 act 17, KCC2 mod 50
Cc1cccc(N/C(N)=N/c2nc(C)cc(=O)[nH]2)c1	hERG protect 5.7
COc1ccc(C(=O)Nc2cccc(-c3nnc(-c4ccco4)o3)c2)cc1	none (no result: KCC2 mod)
O=C(COC(=O)c1cccnc1Cl)Nc1ccc2c(c1)OCCO2	hERG protect 37
C=CCn1c(=O)c(C(=O)NCc2ccc(Cl)cc2)c(O)c2ccccc21	KCNQ1 inh 7 (no result: KCC2 mod)
CCCN(CCC)Cc1c(C(=O)N/N=C/C(C)=C\c2ccco2)nnn1-c1nonc1N	KCNQ1 act 16 (no result: KCC2 mod)
CCCCn1c(N)nc2ccccc21	hERG protect 7.5 (no result: KCC2 mod)
Cc1ccc(C(=O)O/N=C(\N)c2ccc(Br)cc2)cc1C	hERG protect 6.4 (no result: KCC2 mod)
CCCN(CCC)CC(O)CN(c1ccccc1)S(=O)(=O)c1ccc(C)cc1 (centres undefined)	none
CCCN(CCC)C(=S)NC(=O)c1ccc(-c2ccccc2)cc1	hERG protect 19, KCNQ1 act 9 (no result: KCC2 mod)
O=C(CSc1ncccn1)NCc1cccc(Cl)c1	hERG protect 6.3
O=C(/C=C/c1ccccc1Cl)N(Cc1cccs1)C1CCS(=O)(=O)C1 (centres undefined)	KCNK9 block -7.5
CCOc1ccccc1C(=O)N[C@H](C(=O)OCc1cc(=O)oc2cc(C)ccc12)C(C)C	KCNK9 block -6.7
CCOc1ncccc1C(=O)Nc1cc(S(=O)(=O)N(CC)CC)ccc1N1CCOCC1	none (no result: KCNQ1 inh, hERG protect, KCNQ1 act, KCNK9 block, KCC2 mod)
CCc1c(C)nc2ncnn2c1N1CCCC(C(=O)Nc2cc(F)ccc2C)C1 (centres undefined)	none
CCCc1cc(N2CCCC(C(=O)NCC)C2)n2ncnc2n1 (centres undefined)	none
Oc1c(/C=N/c2ccccn2)sc2ccccc12	KCNQ1 act 11
O=C(N/N=C\c1ccccc1OCc1ccccc1)c1ccco1	none
CC(C)C[C@@H](CO)N1CCN(CC(C)C)CCC1=O	hERG protect 5.7 (no result: KCC2 mod)
CCCc1nn2c(=O)c(C(c3cccc(Cl)c3)c3c(O)nc4sc(CCC)nn4c3=O)c(O)nc2s1	hERG protect 6.1
CC1CCCCN1C(=O)CCC(=O)Nc1nnc(C2CCCCC2)s1 (centres undefined)	KCNK9 block -6.9 (no result: KCC2 mod)
Cc1cc(C)cc(NS(=O)(=O)c2ccc(-c3cnc(C4CC4)o3)cc2)c1	KCNQ1 act 7 (no result: KCC2 mod)
C/C(=N\NC(=O)c1nnn(-c2nonc2N)c1CN(C)c1ccccc1)c1ccccn1	KCNK9 block -7.6 (no result: KCC2 mod)
CCOC(=O)c1sc(=S)n(C)c1NC(=O)c1ccc(C(C)(C)C)cc1	KCNQ1 inh 11
O=C(O)/C=C/C(=O)NCCC1=CCCCC1	none
CCOC(=O)C(NC(C)=O)C(=O)Nc1ccc(C)cc1C (centres undefined)	none
Cc1ccc(-c2cn3nc(-c4ccccc4)c(-c4ccccc4)nc3n2)cc1	none
C#CCOCCOCCOCCNc1nc(N2CCN(C(=O)C([C@@H](C)CC)n3cc(C(N)CC(C)C)nn3)CC2)nc(N2CCN(C(=O)[C@H](CCC(=O)O)n3cc(C(N)Cc4ccc(O)cc4)nn3)CC2)n1 (some centres undefined)	none
O=C(Nc1ccc(C(=O)N2CCCCC2)cc1)C1CCCCC1	hERG protect 9.1
O=C(c1cc(-c2ccccc2)on1)N1CCCC1	hERG protect 5.0
c1ccc(-c2noc(CN3CCN(C(c4ccccc4)c4ccccc4)CC3)n2)cc1	KCNK9 block -7.15 (no result: KCC2 mod)
C/C(CC(=O)Nc1ccc(Cl)c(Cl)c1)=N\NC(=O)C(=O)N1CCCCC1	none
CS(=O)(=O)c1nsc2nc(=O)c(/C=C3\C=Nc4ccccc43)c(N)n12	hERG protect 32
O=C(N/N=C/c1cc(Br)ccc1O)c1ccncc1	none
C(#Cc1ccccc1)C[N+]1(CC#Cc2ccccc2)CCCCC1	none
CN(Cc1ccccc1)C(=O)c1ccc(NC(=O)Cc2cccc(NC(=O)C3CCN(C(=O)C4CCC4)CC3)c2)cc1	none (no result: KCNQ1 inh, hERG protect, KCNQ1 act, KCNK9 block, KCC2 mod)
Cc1ccc(S(=O)(=O)CC(=O)N2CCN(c3ccccc3F)CC2)cc1	none (no result: KCC2 mod)
Cc1cc(N/N=C\c2ccccc2)nc(-c2ccccc2O)n1	none
Cc1c(CCC(=O)O)c(=O)oc2cc3occ(C(C)(C)C)c3cc12	none
N#Cc1cc(C(=O)c2cc(F)ccc2O)cn(-c2nccs2)c1=O	KCNQ1 inh 8

Screening data deposited in PubChem by several laboratories.
